Assay outcomes deposited in PubChem by Broad Institute.
Pf Dd2 growth: P. falciparum Dd2 growth inhibitors, primary screen, SYBR Green fluorescence, single dose replicates. activity change, % at 10 µM. 2.3% of 94,000 active. 72 h; stronger effect = lower value. AID 1159554, 2015; in the data active means activity change below about -80%; inconclusive means no clear call, values can overlap the other calls
T cruzi growth-1: T. cruzi intracellular proliferation inhibitors, primary screen, cell-based, beta-gal Tulahuen parasites, NIH3T3 host, luminescence; T. cruzi beta-gal in NIH3T3, GalScreen luminescence, 90 h; inhibition, % at 8.34 µM; 5.9% of 77,000 active;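 active means mean inhibition above about 93%, with at least 55% of replicates each passing it, limit read from the data, passing the limit was not always enough; inconclusive means only one of those two conditions holds; inactive means neither condition holds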
KDM4C inh: inhibitors of GASC-1 (KDM4C) histone demethylase, primary screen, biochemical, single concentration HTS | 0.15% of 96,000 active | AID 720574, 2013 | inhibition, % at 12.5 µM | GST-KDM4C 2-372, H3K9me3 peptide, LANCE TR-FRET | Lysine-specific demethylase 4C (Homo sapiens), Q9H3R0;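 active means mean replicate inhibition above about 25%, with at least 55% of replicates also reaching it, limit read from the data, passing the limit was not always enough; inconclusive means only one of those two conditions met; inactive means neither condition met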
Target sequence (Q9H3R0 2-372 limits assumed): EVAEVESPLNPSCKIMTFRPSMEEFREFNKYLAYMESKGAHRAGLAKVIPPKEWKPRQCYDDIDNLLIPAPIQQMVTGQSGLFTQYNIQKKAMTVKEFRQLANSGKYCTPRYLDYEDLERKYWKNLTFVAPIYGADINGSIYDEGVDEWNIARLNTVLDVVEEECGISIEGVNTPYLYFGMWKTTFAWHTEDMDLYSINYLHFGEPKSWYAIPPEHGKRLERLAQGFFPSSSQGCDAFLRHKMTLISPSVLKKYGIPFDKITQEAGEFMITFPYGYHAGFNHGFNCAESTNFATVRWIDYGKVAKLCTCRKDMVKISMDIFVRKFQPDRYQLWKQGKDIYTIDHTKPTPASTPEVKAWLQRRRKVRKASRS
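Assay system: GST-GASC-1 enzyme fragment 2-372 | Amount: 10 nM enzyme | Medium: HEPES buffer, pH 7.5, plus ascorbate | Reagent: H3K9me3 peptide substrate, Fe(II), 2-oxoglutarate | Doses: Single-point compound screen | Incubation: 30 min demethylation and 1 h detection at room temperature | Measured by: LANCE TR-FRET, excitation 340 nm, emissions 618 and 671 nm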
IDH1 R132H inh: inhibitors of IDH1 R132H reductase, primary screen, biochemical, plate reader, single point | diaphorase/resazurin fluorescence, 60 min | inhibition, % at 10 µM | 0.18% of 70,000 active | AID 624101, 2012; in the data active means inhibition above about 34%; inconclusive means no clear call, values can overlap the other calls; inactive means below about 11%;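 further: 0% = DMSO and 100% = no enzyme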
Target sequence (O75874 whole entry R132H): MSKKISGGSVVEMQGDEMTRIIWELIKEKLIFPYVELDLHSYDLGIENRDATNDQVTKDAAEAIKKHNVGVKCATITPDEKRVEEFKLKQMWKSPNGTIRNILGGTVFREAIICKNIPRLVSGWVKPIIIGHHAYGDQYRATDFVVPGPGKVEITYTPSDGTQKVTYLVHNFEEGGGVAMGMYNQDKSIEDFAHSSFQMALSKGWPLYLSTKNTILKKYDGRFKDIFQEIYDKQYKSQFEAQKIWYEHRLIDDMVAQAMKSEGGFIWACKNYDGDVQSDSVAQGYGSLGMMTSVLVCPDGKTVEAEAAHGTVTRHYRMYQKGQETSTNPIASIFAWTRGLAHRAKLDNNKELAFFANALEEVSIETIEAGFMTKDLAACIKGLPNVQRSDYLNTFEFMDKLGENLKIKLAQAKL
T cruzi growth-2: T. cruzi intracellular proliferation inhibitors, confirmation, cell-based, NIH3T3 host, beta-gal parasite, luminescence, cherry-pick. shares compounds with T cruzi growth-1. T. cruzi beta-gal in NIH3T3, GalScreen luminescence, 90 h. inhibition, % at 8.35 µM. 72% of 5,600 active. AID 651739, 2012;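 active means mean replicate inhibition above about 95% and at least 55% of replicates individually reaching it, limit read from the data; inconclusive means only one of the two criteria is met; inactive means neither criterion is met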
T cruzi growth-3: inhibitors of intracellular T. cruzi replication, confirmation, NIH3T3 host cells, beta-gal parasites, cherry-pick, set 2. shares compounds with T cruzi growth-1. T. cruzi beta-gal in NIH3T3, GalScreen luminescence, 90 h. inhibition, % at 2.09 µM. 21% of 5,600 active. AID 651740, 2012;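 active means mean inhibition above about 95%, with at least 55% of replicates also reaching it, limit read from the data; inconclusive means meets just one of the two conditions; inactive means meets neither condition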;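 further: plate controls were neutral control median for no effect and positive control median for full effect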
NIH3T3 tox: cytotoxicity in mouse NIH/3T3 fibroblasts, confirmation, cytotoxicity control for T. cruzi proliferation inhibitor project, cell-based, cherry-pick, single point. cytotoxicity (signal decrease), % at 8.35 µM. AID 651742, 2012. shares compounds with T cruzi growth-1. 14% of 5,600 active. NIH/3T3 viability, CellTiter-Glo ATP luminescence, 90 h;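 active means mean signal decrease across replicates above about 35% based on untreated-well scatter, with enough replicates individually passing, limit read from the data; inconclusive means no rule stated though some were filed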;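 further: 0% = median of neutral control wells and 100% = median of positive control wells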
3T3 cytotox 2: NIH/3T3 fibroblast cytotoxicity, confirmation, cytotoxicity control, cell-based, cherry-pick, single point, set 2. shares compounds with T cruzi growth-1. NIH/3T3 viability, CellTiter-Glo ATP luminescence, 90 h. inhibition, % at 24.9 µM. 56% of 5,600 active. AID 651744, 2012;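 active means mean loss of cell viability signal at or above a set limit, and enough replicates individually reaching it; inconclusive means meets only the mean limit or only the replicate share; inactive means meets neither condition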;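 further: 0% = median of neutral control wells and 100% = median of positive control wells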
* marks the source's active call; other numbers are inactive results; u = inconclusive; x = no result shown. Compounds with a hit are over-represented: about 5.8% of the library has one in this group of screens.

SMILES	Pf Dd2 growth	T cruzi growth-1	KDM4C inh	IDH1 R132H inh	T cruzi growth-2	T cruzi growth-3	NIH3T3 tox	3T3 cytotox 2
Cc1ccc(S(=O)(=O)N(C)C[C@@H]2OCCCC[C@H](C)Oc3ccc(NS(=O)(=O)c4ccc(F)cc4)cc3C(=O)N([C@H](C)CO)C[C@H]2C)cc1	-76.3	107.0*	-1.2	1.5	107.5*	90.5	0.8	55.1*
COC(=O)N(C)C[C@H]1OCc2cn(nn2)CCCC(=O)N([C@@H](C)CO)C[C@H]1C	-6.2	u	0.6	-2.1	25.4	4.4	21.3	u
C[C@H](CO)N1C[C@H](C)[C@@H](CN(C)Cc2ccncc2)OCCCC[C@H](C)Oc2ccc(NC(=O)Nc3ccc(C(F)(F)F)cc3)cc2C1=O	-25.0	101.5*	-0.6	-1.1	103.5*	81.9	-29.1	41.9*
CCOC(=O)c1cccc(NC(=O)CSc2nc3ccccc3[nH]2)c1	x	x	x	0.2	x	x	x	x
C[C@H](CO)N1C[C@H](C)[C@@H](CN(C)Cc2ccc(Cl)c(Cl)c2)Oc2c(NC(=O)c3nc4ccccc4s3)cccc2C1=O	-39.2	101.7*	0.8	-2.4	99.5*	87.4	-7.8	3.0
C[C@H]1CCCCO[C@H](CN(C)Cc2ccc(C(F)(F)F)cc2)[C@@H](C)CN([C@@H](C)CO)C(=O)c2cc(NC(=O)Nc3ccc(F)cc3)ccc2O1	-1.9	90.8	-1.5	x	x	x	x	x
C[C@H]1CN([C@@H](C)CO)C(=O)c2cc(/C=C/c3ccccc3)cnc2O[C@@H]1CN(C)S(=O)(=O)c1ccccc1	-61.8	127.0*	-1.7	x	105.6*	66.7	4.7	u
C[C@H](CO)N1C[C@H](C)[C@@H](CN(C)Cc2ccc(C(F)(F)F)cc2)Oc2ccc(NC(=O)Nc3ccccc3)cc2C1=O	-79.2	51.5	0.8	x	x	x	x	x
C[C@@H]1CN([C@H](C)CO)S(=O)(=O)c2ccc(C#CCC3CCCC3)cc2O[C@@H]1CN(C)C(=O)CC1CC1	-70.5	112.5*	-0.7	0.3	96.3*	94.9	12.5	105.2*
Cn1cnc(S(=O)(=O)N2CCCCN3[C@H](CO)[C@H](c4ccc(-c5ccc(F)cc5)cc4)[C@H]3C2)c1	44.1	u	0.3	x	u	18.4	18.9	40.6*
N#Cc1ccc(-c2ccc3c(c2)[C@@H]2[C@@H](CCN2C(=O)C2CC2)[C@H](CO)N3)cc1	15.2	96.8*	-1.0	x	105.9*	83.1	-2.5	14.9
COc1ccccc1CNC(=O)C[C@@H]1CC[C@@H]2[C@H](COC[C@H](O)CN2Cc2ccccc2)O1	-19.2	x	-2.4	x	x	x	x	x
C[C@H](CO)N1C[C@H](C)[C@@H](CN(C)C(=O)C2CCCCC2)OCCCC[C@H](C)Oc2ccc(NS(=O)(=O)c3ccc(Cl)cc3)cc2C1=O	25.0	67.0	0.1	x	x	x	x	x
O=C(Nc1ccccc1C(=O)NCCOc1ccccc1)c1ccc(Cl)cc1	x	x	x	-0.1	x	x	x	x
Cc1cccc(S(=O)(=O)N2CCCCN3[C@@H](CO)[C@H](c4ccc(-c5ccncc5)cc4)[C@@H]3C2)c1	-20.6	98.5*	-1.0	x	107.1*	64.6	29.0	46.2*
COc1ccc(NC(=O)Nc2ccc3c(c2)C(=O)N([C@@H](C)CO)C[C@@H](C)[C@H](CN(C)Cc2ccc(C(F)(F)F)cc2)O3)cc1	-11.4	111.2*	-0.8	2.6	103.7*	-7.1	u	96.9*
C[C@@H]1CCCCO[C@@H](CN(C)C(=O)C2CCCCC2)[C@H](C)CN([C@H](C)CO)C(=O)c2cc(N(C)C)ccc2O1	8.1	u	5.5	-0.6	3.3	-5.9	-9.3	-4.2
Cc1ccc(S(=O)(=O)N2C[C@H](O)COC[C@@H]3O[C@H](CC(=O)NCc4ccc(Cl)c(Cl)c4)CC[C@H]32)cc1	-28.6	88.0	0.5	x	x	x	x	x
C[C@@H]1CN([C@H](C)CO)C(=O)c2cc(NC(=O)Nc3ccc4c(c3)OCO4)ccc2O[C@@H]1CN(C)Cc1ccc(C(=O)Nc2ccccc2N)cc1	-78.1	63.5	-0.5	x	x	x	x	x
O=C(NCC[C@@H]1CC[C@@H](NS(=O)(=O)c2cccc(Cl)c2)[C@@H](CO)O1)c1cnccn1	13.7	-31.2	-0.1	0.2	x	x	x	x
Cc1ccc(-c2ccc3c(c2)O[C@@H](CN(C)C(=O)NC(C)C)[C@H](C)CN([C@@H](C)CO)S3(=O)=O)cc1	-38.7	35.0	-2.0	7.9	x	x	x	x
Cc1ccc(Cl)cc1NC(=O)CSc1cc(C)c2cccc(C)c2n1	x	x	x	-0.1	x	x	x	x
CCCC#Cc1ccc([C@@H]2[C@@H](CO)N(C(=O)C3CCCC3)[C@H]2C#N)cc1	-31.5	99.8*	0.1	x	97.4*	98.4*	-0.6	4.5
COC(=O)c1cc(OC)c(OC)cc1NC(=O)COc1cc(C)c(Br)c(C)c1	x	x	x	1.6	x	x	x	x
N#C[C@H]1[C@H](c2ccc(C#CC3CC3)cc2)[C@@H](CO)N1C(=O)c1cccc(F)c1	-38.1	u	-0.7	x	97.3*	100.8*	6.4	-5.4
SMILES	Pf Dd2 growth	T cruzi growth-1	KDM4C inh	IDH1 R132H inh	T cruzi growth-2	T cruzi growth-3	NIH3T3 tox	3T3 cytotox 2
CCC(=O)N1CCCCN2[C@@H](CO)[C@@H](c3ccc(/C=C/c4ccccc4)cc3)[C@@H]2C1	-22.8	118.5*	-2.8	x	98.8*	80.0	7.4	105.3*
CC(C)c1ccc(NC(=O)CSc2n[nH]c(-c3ccc(Cl)cc3)n2)cc1	x	x	x	0.5	x	x	x	x
C[C@@H]1CN([C@@H](C)CO)C(=O)c2cccc(NC(=O)Nc3ccc(C(F)(F)F)cc3)c2O[C@H]1CN(C)Cc1ccc(Oc2ccccc2)cc1	12.2	125.6*	0.4	-1.2	108.6*	101.8*	-0.8	99.1*
COc1ccc(C#Cc2ccc([C@@H]3[C@H]4CN(Cc5ccccc5F)CCCCN4[C@H]3CO)cc2)cc1	-51.0	53.6	-1.7	x	x	x	x	x
C[C@@H]1CN([C@H](C)CO)C(=O)c2c(c3ccccc3n2C)-c2ccccc2CO[C@H]1CN(C)S(=O)(=O)c1ccccc1	-75.0	72.2	-7.2	x	x	x	x	x
O=C(COc1ccccc1[N+](=O)[O-])Nc1ccc2oc(-c3cccc(Br)c3)nc2c1	x	x	x	-0.1	x	x	x	x
C[C@@H]1CN([C@H](C)CO)C(=O)c2cc(C#Cc3ccccc3)cnc2O[C@H]1CN(C)C(=O)c1ccccn1	-23.9	110.9*	-0.7	0.5	101.2*	61.8	10.5	29.9*
COc1ccc(NC(=O)N(C)C[C@H]2Oc3c(NC(=O)CCCCCC(=O)Nc4ccccc4N)cccc3C(=O)N([C@@H](C)CO)C[C@@H]2C)cc1	-25.5	x	-2.0	x	x	x	x	x
COc1ccc(-c2ccc([C@@H]3[C@@H](CO)N4CCCCN(C(=O)c5ccc6c(c5)OCO6)C[C@H]34)cc2)cc1	-22.8	98.0*	-0.9	x	79.2	33.3	21.1	97.8*
